Results from ChEMBL document CHEMBL1806372, “Cytotoxic ring A-modified steroid analogues derived from Grundmann's ketone” (Eur J Med Chem, 2011).

What was measured:
SR = assay: Growth inhibition of human SR cells after 48 hrs by sulforhodamine B assay; type: functional
Method in brief: (§1)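 NCI 60-cell panel five-dose assay. GI50, TGI and LC50 are derived from log concentration versus % growth inhibition curves. Cell lines insensitive at the top concentration are given a ">" prefix.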

HOP-62 [1] = assay: Cytotoxicity against human HOP62 cells after 48 hrs by sulforhodamine B assay; type: functional; conditions: HOP-62, 48 h, read-out: LC50 (the source's name)
Method in brief: (§2)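 NCI 60 human tumour cell line panel run to the NCI protocol. GI50, TGI and LC50 come from log concentration vs % growth inhibition curves for each cell line. Lines insensitive at the top concentration are reported with ">".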

KM12 = assay: Growth inhibition of human KM12 cells after 48 hrs by sulforhodamine B assay; type: functional; conditions: KM12, 48 h
Method in brief: (§3)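 From log concentration versus % growth curves, GI50 (50% decrease in net growth), TGI (total growth inhibition) and LC50 (net 50% loss of initial cells) are derived for each line.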

HOP-92 = assay: Growth inhibition of human HOP92 cells after 48 hrs by sulforhodamine B assay; type: functional; conditions: HOP-92, 48 h; method in brief: as §3
EKVX = assay: Growth inhibition of human EKVX cells after 48 hrs by sulforhodamine B assay; type: functional; method in brief: as §3
SW-620 = assay: Growth inhibition of human SW620 cells after 48 hrs by sulforhodamine B assay; type: functional; conditions: SW-620, 48 h; method in brief: as §1
RXF 393 = assay: Growth inhibition of human RXF393 cells after 48 hrs by sulforhodamine B assay; type: functional; conditions: RXF 393, 48 h
Method in brief: (§4)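 GI50, TGI and LC50 were derived from log concentration versus % growth inhibition curves for each cell line. GI50 is the concentration giving a 50% decrease in net cell growth. Insensitive lines are reported as greater than the highest concentration.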

SF-295 = assay: Cytotoxicity against human SF295 cells after 48 hrs by sulforhodamine B assay; type: functional; conditions: SF-295, 48 h, read-out: LC50 (the source's name); method in brief: as §2
T47D [2] = assay: Cytotoxicity against human T47D cells after 48 hrs by sulforhodamine B assay; type: functional; conditions: read-out: LC50 (the source's name)
DU-145 = assay: Cytotoxicity against human DU145 cells after 48 hrs by sulforhodamine B assay; type: functional; conditions: DU-145, 48 h, read-out: LC50 (the source's name); method in brief: as §2
BT-549 = assay: Growth inhibition of human BT549 cells after 48 hrs by sulforhodamine B assay; type: functional; conditions: BT-549, 48 h; method in brief: as §3
OVCAR-3 [3] = assay: Growth inhibition of human OVCAR3 cells after 48 hrs by sulforhodamine B assay; type: functional; conditions: OVCAR-3, 48 h; method in brief: as §4
HT-29 [4] = assay: Cytotoxicity against human HT-29 cells after 48 hrs by sulforhodamine B assay; type: functional; conditions: HT-29, 48 h, read-out: LC50 (the source's name); method in brief: as §2
HL-60(TB) = assay: Cytotoxicity against human HL-60(TB) cells after 48 hrs by sulforhodamine B assay; type: functional; conditions: HL-60, 48 h, read-out: LC50 (the source's name); method in brief: as §2
OVCAR-3 [5] = assay: Cytotoxicity against human OVCAR3 cells after 48 hrs by sulforhodamine B assay; type: functional; conditions: OVCAR-3, 48 h, read-out: LC50 (the source's name); method in brief: as §2
MDA-MB-231 [6] = assay: Cytotoxicity against human MDA-MB-231 cells after 48 hrs by sulforhodamine B assay; type: functional; conditions: MDA-MB-231, 48 h, read-out: LC50 (the source's name); method in brief: as §2
MOLT-4 [7] = assay: Growth inhibition of human MOLT4 cells after 48 hrs by sulforhodamine B assay; type: functional; conditions: MOLT-4, 48 h; method in brief: as §4
CCRF-CEM = assay: Growth inhibition of human CCRF-CEM cells after 48 hrs by sulforhodamine B assay; type: functional; method in brief: as §3
TK-10 = assay: Cytotoxicity against human TK10 cells after 48 hrs by sulforhodamine B assay; type: functional; conditions: TK-10, 48 h, read-out: LC50 (the source's name)
T47D [8] = assay: Growth inhibition of human T47D cells after 48 hrs by sulforhodamine B assay; type: functional; method in brief: as §1
HOP-62 [9] = assay: Growth inhibition of human HOP62 cells after 48 hrs by sulforhodamine B assay; type: functional; conditions: HOP-62, 48 h; method in brief: as §3
MDA-MB-231 [10] = assay: Growth inhibition of human MDA-MB-231 cells after 48 hrs by sulforhodamine B assay; type: functional; conditions: MDA-MB-231, 48 h; method in brief: as §4
A498 = assay: Growth inhibition of human A498 cells after 48 hrs by sulforhodamine B assay; type: functional; conditions: A498, 48 h; method in brief: as §3
HCT-116 = assay: Growth inhibition of human HCT116 cells after 48 hrs by sulforhodamine B assay; type: functional; conditions: HCT-116, 48 h; method in brief: as §3
OVCAR-5 = assay: Growth inhibition of human OVCAR5 cells after 48 hrs by sulforhodamine B assay; type: functional; conditions: OVCAR-5, 48 h; method in brief: as §4
UACC-62 = assay: Growth inhibition of human UACC62 cells after 48 hrs by sulforhodamine B assay; type: functional; conditions: UACC-62, 48 h; method in brief: as §1
MOLT-4 [11] = assay: Cytotoxicity against human MOLT4 cells after 48 hrs by sulforhodamine B assay; type: functional; conditions: MOLT-4, 48 h, read-out: LC50 (the source's name); method in brief: as §2
NCI-H23 = assay: Cytotoxicity against human NCI-H23 cells after 48 hrs by sulforhodamine B assay; type: functional; conditions: NCI-H23, 48 h, read-out: LC50 (the source's name); method in brief: as §2
COLO 205 = assay: Growth inhibition of human COLO205 cells after 48 hrs by sulforhodamine B assay; type: functional; conditions: COLO 205, 48 h; method in brief: as §3
[12] = Cytotoxicity against human Hs 578T cells after 48 hrs by sulforhodamine B assay; type: functional; conditions: read-out: LC50 (the source's name); method in brief: as §2
[13] = Antibacterial activity against Pseudomonas antimicrobica assessed as zone of inhibition at 5 uL and 32 degC after 36 hrs by disk diffusion method; type: functional, Burkholderia gladioli
Method in brief: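 Disc diffusion on AC agar, each strain spread evenly over the medium; test compounds given as 1% (w/v) DMSO solutions. Plates covered and incubated 36 h at 32 °C, then the diameter of the zone of inhibited growth measured in mm. Tetracycline served as antibacterial reference.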

HT-29 [14] = assay: Growth inhibition of human HT-29 cells after 48 hrs by sulforhodamine B assay; type: functional; conditions: HT-29, 48 h; method in brief: as §3
SF-268 = assay: Cytotoxicity against human SF268 cells after 48 hrs by sulforhodamine B assay; type: functional; conditions: SF-268, 48 h, read-out: LC50 (the source's name); method in brief: as §2
NCI-H322M = assay: Growth inhibition of human NCI-H322M cells after 48 hrs by sulforhodamine B assay; type: functional; method in brief: as §4
SF-539 = assay: Cytotoxicity against human SF539 cells after 48 hrs by sulforhodamine B assay; type: functional; conditions: SF-539, 48 h, read-out: LC50 (the source's name); method in brief: as §2
PC-3 = assay: Cytotoxicity against human PC3 cells after 48 hrs by sulforhodamine B assay; type: functional; conditions: PC-3, 48 h, read-out: LC50 (the source's name); method in brief: as §2

Q: Which GI50 (SR) does the source give for CC(C)CCC[C@@H](C)[C@H]1CC[C@H]2C3=CCn4c(=O)ccc(=O)n4[C@@H]3CC[C@]12C here?
A: 0.137 µM

Q: What about the TGI (SR) of the same compound?
A: 0.758 µM

Q: What about the CC50 (HOP-62 [1]) of the same compound?
A: 5.33 µM

Q: And the GI50 (KM12)?
A: 0.443 µM

Q: What about the TGI (KM12) of the same compound?
A: 1.51 µM

Q: And the GI50 (HOP-92)?
A: 0.175 µM

Q: What about the TGI (HOP-92) of the same compound?
A: 1.03 µM

Q: What about the GI50 (EKVX) of the same compound?
A: 1.03 µM

Q: What about the TGI (EKVX) of the same compound?
A: 2.75 µM

Q: What about the GI50 (SW-620) of the same compound?
A: 0.375 µM

Q: What about the TGI (SW-620) of the same compound?
A: 1.36 µM

Q: What about the GI50 (RXF 393) of the same compound?
A: 0.952 µM

Q: What about the TGI (RXF 393) of the same compound?
A: 2.3 µM

Q: And the CC50 (SF-295)?
A: 3.76 µM

Q: And the CC50 (T47D [2])?
A: 6.29 µM

Q: What about the CC50 (DU-145) of the same compound?
A: 4.89 µM

Q: And the GI50 (BT-549)?
A: 0.312 µM

Q: What about the TGI (BT-549) of the same compound?
A: 0.876 µM

Q: And the GI50 (OVCAR-3 [3])?
A: 0.861 µM

Q: And the TGI (OVCAR-3 [3])?
A: 2.11 µM

Q: And the CC50 (HT-29 [4])?
A: 5.51 µM

Q: What about the CC50 (HL-60(TB)) of the same compound?
A: > 100 µM

Q: And the CC50 (OVCAR-3 [5])?
A: 4.78 µM

Q: What about the CC50 (MDA-MB-231 [6]) of the same compound?
A: 6.25 µM

Q: What about the GI50 (MOLT-4 [7]) of the same compound?
A: 0.545 µM

Q: And the TGI (MOLT-4 [7])?
A: 4.13 µM

Q: And the GI50 (CCRF-CEM)?
A: 0.36 µM

Q: And the TGI (CCRF-CEM)?
A: > 100 µM

Q: What about the CC50 (TK-10) of the same compound?
A: 3.6 µM

Q: And the GI50 (T47D [8])?
A: 0.255 µM

Q: What about the TGI (T47D [8]) of the same compound?
A: 1.62 µM

Q: And the GI50 (HOP-62 [9])?
A: 1.33 µM

Q: And the TGI (HOP-62 [9])?
A: 2.67 µM

Q: What about the GI50 (MDA-MB-231 [10]) of the same compound?
A: 1.04 µM

Q: And the TGI (MDA-MB-231 [10])?
A: 2.54 µM

Q: What about the GI50 (A498) of the same compound?
A: 1.06 µM

Q: What about the TGI (A498) of the same compound?
A: 2.27 µM

Q: And the GI50 (HCT-116)?
A: 0.142 µM

Q: And the TGI (HCT-116)?
A: 0.291 µM

Q: And the GI50 (OVCAR-5)?
A: 1.05 µM

Q: What about the TGI (OVCAR-5) of the same compound?
A: 2.87 µM

Q: And the GI50 (UACC-62)?
A: 0.544 µM

Q: What about the TGI (UACC-62) of the same compound?
A: 1.95 µM

Q: And the CC50 (MOLT-4 [11])?
A: > 100 µM

Q: And the CC50 (NCI-H23)?
A: 9 µM

Q: And the GI50 (COLO 205)?
A: 0.255 µM

Q: What about the TGI (COLO 205) of the same compound?
A: 0.623 µM

Q: And the CC50 [12]?
A: > 100 µM

Q: What about the “diameter of the inhibition zone (DIZ)” value [13] of the same compound?
A: 8 mm

Q: What about the GI50 (HT-29 [14]) of the same compound?
A: 0.616 µM

Q: What about the TGI (HT-29 [14]) of the same compound?
A: 2.07 µM

Q: What about the CC50 (SF-268) of the same compound?
A: 5.7 µM

Q: And the GI50 (NCI-H322M)?
A: 1.45 µM

Q: And the TGI (NCI-H322M)?
A: 2.91 µM

Q: And the CC50 (SF-539)?
A: 5.64 µM

Q: What about the CC50 (PC-3) of the same compound?
A: 4.83 µM

Q: Which “diameter of the inhibition zone (DIZ)” value [13] does the source give for CC(C)CCC[C@@H](C)[C@H]1CC[C@H]2[C@@H]3CCN4C(=O)CCC(=O)N4[C@@H]3CC[C@]12C here?
A: 12 mm
